Assays:
Type in all cases: functional
TK-10 = test: Cytotoxicity against human TK10 cells after 48 hrs by SRB assay; settings: TK-10, 48 h
How it was run: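 NCI 60-cell-line five-dose screen. Cells were grown in 1640 medium with 5% fetal calf serum and 2 mM L-glutamine, with inoculum density set by cell line, and pre-incubated 24 h. Compound in DMSO was added at 10^-4 to 10^-8 M (10-fold steps) with 48 h continuous exposure. Growth was read by SRB protein assay, and GI50, TGI and LC50 were derived from dose-response.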

CCRF-CEM = test: Cytotoxicity against human CCRF-CEM cells assessed as cell growth at 10 uM after 48 hrs by SRB assay; settings: read-out: Activity
How it was run: (§1)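 NCI primary single-dose screen at 10^-5 M against the ~60 human tumour cell line panel. Cells grown in RPMI-1640 with 5% fetal calf serum and 2 mM L-glutamine and pre-incubated 24 h before compound addition. Compound added from DMSO solution with 48 h exposure. Growth read by sulforhodamine B protein staining.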

A549 = test: Cytotoxicity against human A549/ATCC cells after 48 hrs by SRB assay; settings: A549, 48 h
How it was run: (§2)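 NCI ~60-line panel in RPMI-1640 with 5% fetal calf serum and 2 mM L-glutamine, pre-incubated 24 h. Compound in DMSO tested at five 10-fold concentrations (10^-4 to 10^-8 M) with 48 h continuous exposure. Growth measured by sulforhodamine B protein assay. GI50 (50% net growth inhibition), TGI (total inhibition) and LC50 (50% net cell death) derived from dose-response.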

OVCAR-3 = test: Cytotoxicity against human OVCAR3 cells after 48 hrs by SRB assay; settings: OVCAR-3, 48 h
How it was run: (§3)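 NCI five-dose screen on the ~60-line human tumor panel. Cells grown in RPMI-1640 with 5% fetal calf serum and 2 mM L-glutamine, seeded at line-dependent density and preincubated 24 h. Compound added from DMSO at 10-fold dilutions from 10^-4 to 10^-8 M, continuous exposure 48 h. Growth read by sulforhodamine B protein stain. GI50, TGI and LC50 derived per line.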

HL-60(TB) [1] = test: Cytotoxicity against human HL-60(TB) cells after 48 hrs by SRB assay; settings: HL-60, 48 h
How it was run: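 NCI 60-cell-line screen, five-dose assay: cells in RPMI1640 (printed "PMI1640") with 5% fetal calf serum and 2 mM L-glutamine, pre-incubated 24 h before compound addition. Compound in DMSO at 10-4, 10-5, 10-6, 10^-7 and 10^-8 M; continuous 48 h exposure. Growth estimated by sulforhodamine B protein assay; log GI50, TGI and LC50 derived from dose-response.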

HT-29 = test: Cytotoxicity against human HT-29 cells after 48 hrs by SRB assay; settings: HT-29, 48 h; how it was run: as §2
M14 = test: Cytotoxicity against human M14 cells after 48 hrs by SRB assay; settings: M14, 48 h; how it was run: as §3
HCT-116 = test: Cytotoxicity against human HCT116 cells after 48 hrs by SRB assay; settings: HCT-116, 48 h; how it was run: as §2
SK-MEL-5 = test: Cytotoxicity against human SK-MEL-5 cells assessed as cell growth at 10 uM after 48 hrs by SRB assay; settings: SK-MEL-5, 48 h, read-out: Activity
How it was run: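 NCI primary one-dose screen at 10^-5 M against the full panel of about 60 human tumour cell lines, run to the NCI Drug Evaluation Branch protocol.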

OVCAR-5 = test: Cytotoxicity against human OVCAR5 cells assessed as cell growth at 10 uM after 48 hrs by SRB assay; settings: OVCAR-5, 48 h, read-out: Activity
How it was run: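 NCI primary single-dose screen at 10^-5 M against the full panel of about 60 human tumor cell lines. Cells were in RPMI-1640 with 5% fetal calf serum and 2 mM L-glutamine and preincubated 24 h. Compound was given in DMSO with 48 h exposure. Growth was estimated by sulforhodamine B protein assay.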

RPMI-8226 = test: Cytotoxicity against human RPMI8226 cells after 48 hrs by SRB assay; settings: RPMI-8226, 48 h; how it was run: as §3
EKVX = test: Cytotoxicity against human EKVX cells assessed as cell growth at 10 uM after 48 hrs by SRB assay; settings: read-out: Activity; how it was run: as §1
Hs-578T = test: Cytotoxicity against human Hs578T cells assessed as cell growth at 10 uM after 48 hrs by SRB assay; settings: read-out: Activity; how it was run: as §1
HL-60(TB) [2] = test: Cytotoxicity against human HL-60(TB) cells assessed as cell growth at 10 uM after 48 hrs by SRB assay; settings: HL-60, 48 h, read-out: Activity
How it was run: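 NCI primary one-dose screen at 10^-5 M against about 60 human tumor cell lines. Cells pre-incubated 24 h, then compound in DMSO added for 48 h. Cell growth read by sulforhodamine B protein assay.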

CCc1ccc(-c2ccc(=O)n(-c3ccc(S(N)(=O)=O)cc3)n2)cc1
LC50 (TK-10): 77.6 µM
GI50 (TK-10; read-out: GI50): 10.8 µM
GI50 (TK-10; read-out: pGI50 (converted)): 11 µM
TGI (TK-10; read-out: pTGI (converted)): 28.8 µM
growth at 10 µM (CCRF-CEM): 27.9%
LC50 (A549): > 100 µM
GI50 (A549; read-out: GI50): 2.58 µM
GI50 (A549; read-out: pGI50 (converted)): 2.57 µM
TGI (A549; read-out: pTGI): > 100 µM
LC50 (OVCAR-3): > 100 µM
GI50 (OVCAR-3; read-out: GI50): 0.429 µM
GI50 (OVCAR-3; read-out: pGI50 (converted)): 0.427 µM
TGI (OVCAR-3; read-out: pTGI): > 100 µM
LC50 (HL-60(TB) [1]): > 100 µM
GI50 (HL-60(TB) [1]; read-out: GI50): 0.376 µM
GI50 (HL-60(TB) [1]; read-out: pGI50 (converted)): 0.38 µM
TGI (HL-60(TB) [1]; read-out: pTGI (converted)): 3.02 µM
LC50 (HT-29): > 100 µM
GI50 (HT-29; read-out: GI50): 0.436 µM
GI50 (HT-29; read-out: pGI50 (converted)): 0.437 µM
TGI (HT-29; read-out: pTGI): > 100 µM
LC50 (M14): > 100 µM
GI50 (M14; read-out: GI50): 0.335 µM
GI50 (M14; read-out: pGI50 (converted)): 0.339 µM
TGI (M14; read-out: pTGI (converted)): 4.9 µM
LC50 (concentration causing 50% net cell death) (HCT-116): > 100 µM
GI50 (HCT-116; read-out: GI50): 0.535 µM
GI50 (HCT-116; read-out: pGI50 (converted)): 0.537 µM
TGI (HCT-116; read-out: pTGI (converted)): 19.1 µM
growth at 10 µM (SK-MEL-5): 12.9%
growth at 10 µM (OVCAR-5): 91.6%
LC50 (RPMI-8226): > 100 µM
GI50 (RPMI-8226; read-out: GI50): 0.479 µM
GI50 (RPMI-8226; read-out: pGI50 (converted)): 0.479 µM
TGI (RPMI-8226; read-out: pTGI (converted)): 8.51 µM
growth at 10 µM (EKVX): 69.1%
growth at 10 µM (Hs-578T): 28.6%
growth at 10 µM (HL-60(TB) [2]): -4.27%

Source: ChEMBL document CHEMBL1944532, “Synthesis and evaluation of anticancer activity of some novel 6-aryl-2-(p-sulfamylphenyl)-pyridazin-3(2H)-ones” (Eur J Med Chem, 2012)
